# NR2E3 ag-1 – inhibitors of NR2E3-RetCOR corepressor binding, primary screen, NR2E3 agonist project, biochemical, TR-FRET, GST-NR2E3, biotin-RetCOR | 1536-well | inhibition of corepressor binding, % at 4.78 µM | actives 0.12% (n = 320,000);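 active = percent inhibition above the cutoff of mean plus 3 SD of all tested compounds, set per screening campaign, cut at about 20% in these data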;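 note: 0% = DMSO wells and 100% = biotin wells as full block of FRET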
# Target sequence (Q9Y5X4 whole entry, looked up): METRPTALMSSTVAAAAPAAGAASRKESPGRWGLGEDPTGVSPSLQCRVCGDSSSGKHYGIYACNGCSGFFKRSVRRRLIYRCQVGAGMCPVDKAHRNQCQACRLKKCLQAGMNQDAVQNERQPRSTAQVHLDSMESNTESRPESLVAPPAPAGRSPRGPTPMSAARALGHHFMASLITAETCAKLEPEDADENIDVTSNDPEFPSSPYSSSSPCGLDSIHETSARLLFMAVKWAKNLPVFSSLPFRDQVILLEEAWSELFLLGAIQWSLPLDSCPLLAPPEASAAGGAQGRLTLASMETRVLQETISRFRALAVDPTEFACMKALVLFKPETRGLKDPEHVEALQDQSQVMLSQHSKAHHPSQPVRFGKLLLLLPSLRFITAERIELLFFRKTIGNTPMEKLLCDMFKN
#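 Material – GST-tagged NR2E3 plus biotinylated RetCOR corepressor · Quantity – NR2E3 fusion 1.35 nM · Times – 5 h incubation at 4 °C · Medium – pH 7.5 Tris-based buffer · Technique – TR-FRET, Eu(K)-anti-GST donor, streptavidin-D2 acceptor, ex 340, em 617/671 nm · Benchmarks – high control biotin, low control 0.6% DMSO · Format – 1536-well plates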
# NR2E3 ag-2 – NR2E3 agonists in two-hybrid cells, primary screen, cell-based, luminescence, CHO-S, Gal4-NCOR/VP16-NR2E3. Photoreceptor-specific nuclear receptor (Homo sapiens), Q9Y5X4. luciferase. inhibition of corepressor binding, % at 3.98 µM. actives 0.35% (n = 360,000). AID 602229, 2012;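 active = inhibition above the mean of all tested compounds plus 3 SD, cut at about 70% in these data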;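 note: 0% = DMSO with NR2E3 transfected cells and 100% = cells lacking NR2E3 construct; higher means lower luciferase signal from less NR2E3 corepressor binding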
# GAA850 FXN act – FXN promoter activators, primary screen, cell-based, luciferase luminescence, HEK293 lucGAA850; actives 0.56% (n = 360,000); AID 540364, 2011; activation, % at 6 µM; HEK293 lucGAA850 FXN promoter luciferase reporter, 24 h; percent of 10 µM SAHA response;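 active = activation above the average of all compounds screened plus 3 SD, cutoff fixed separately per campaign, cut at about 7.5% in these data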;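 note: 0% = DMSO wells and 100% = 10 µM SAHA wells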
# T cell modulator – modulators of CD8 T cell-vesicle binding, primary screen, mouse 2C CD8+ T cells, flow cytometry; AID 2052, 2009; 2C CD8+ T cell-vesicle binding; hits give low values; response (vesicle binding), % at 7 µM; actives 0.068% (n = 330,000);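 active = response, share of CD8 T cells binding vesicles, and their 90th percentile fluorescence all below set limits, cut at about 80% in these data, passing the limit was not always enough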;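 note: values below 100% mean blocked vesicle binding to the CD8+ T cells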
#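 Assay system: 2C TCR transgenic mouse naive CD8+ T cells, MACS-purified | Read-out: CD8+ gate FL2 mean fluorescence as % of same-row positive control | Signal: High-throughput flow cytometry with anti-B7-1 and anti-CD8 staining | Timing: Binding step 1.5 h, 37 °C, antibody labelling 20 min, ice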
# Myeloid diff MLP – induction of myeloid progenitor differentiation, primary screen, cell-based, flow cytometry, MLPCN library. actives 1% (n = 360,000). ER-HoxA9 myeloid progenitors, lysozyme-GFP differentiation. calls only at 10 µM. AID 624256, 2012;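 active = normalized GFP-positive differentiation at or above the plate's own cutoff, the solvent-only control mean plus 3 SD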;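 note: cells exposed to compound for four days before flow analysis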
# NR2E3 agonist cf – NR2E3 agonists, confirmation, biochemical, TR-FRET | shares compounds with NR2E3 ag-1 | cell-free NR2E3 corepressor release, 5 h | activation (reported as inhibition), % at 3.98 µM | actives 39% (n = 360); in the data active = activation above about 20%
# PPARg-NCOR2 ag – agonists of PPARg-NCOR2 corepressor interaction, counter-screen for NR2E3 agonist project, biochemical, TR-FRET; TR-FRET PPARg-NCOR2 coregulator interaction; inhibition, % at 3.98 µM; AID 504787, 2011; actives 45% (n = 360); shares compounds with NR2E3 ag-1; in the data active = inhibition above about 20%;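 note: 0% = DMSO vehicle and 100% = wells without protein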
# * hit, by the source's call; i = inactive; nt = no result shown; + = active, no number. Shown are actives, neighbours in structure and some others; about 2% of the full set was active somewhere.
SMILES,NR2E3 ag-1,NR2E3 ag-2,GAA850 FXN act,T cell modulator,Myeloid diff MLP,NR2E3 agonist cf,PPARg-NCOR2 ag
Cc1ccc(-c2cc(C(=O)O)c3cc(Br)ccc3n2)o1,31*,-28,2,310,i,24*,36*
COC(=O)c1cc2sc(Cl)cc2n1Cc1nc(-c2ccccc2)oc1C,25*,2,2,369,i,-4,-8
N#CC(C#N)=C1NC(N)=C(C#N)C(c2ccccc2)=C1C#N,48*,-42,-1,229,i,45*,40*
Cc1ccccc1C(=O)NNC(=O)C(=O)N1CCCCC1,2,-4,3,210,i,nt,nt
N#CC1=C2SCN(Cc3ccccc3)CN2C(=O)CC1c1cccs1 (stereo not given),22*,-47,1,238,i,0,-2
COC(=O)[C@@]12C[C@@H](CC(=O)NCc3cccc(C(F)(F)F)c3)C(=O)N(CCc3ccc(OC)c(OC)c3)C1=CCC(C)(C)C2,nt,nt,nt,nt,i,nt,nt
O=C(Nc1nc(-c2cccs2)c(C(=O)C(F)(F)F)s1)c1ccco1,30*,-6,2,642,i,34*,32*
CC(C)n1c2ccccc2c2nnc(SCC(=O)Nc3ccccc3C(=O)O)nc21,26*,-11,2,319,i,7,13
COCOCCn1cc(CN2CCS(=O)(=O)N(Cc3ccc(-c4ccncc4)cc3)C(CC(C)C)C2=O)nn1 (stereo not given),nt,-28,0,nt,i,nt,nt
O=C(NCCN1CCCC(O)C1)c1cc(COc2cccc(C(F)(F)F)c2)on1 (stereo not given),nt,3,-1,nt,i,nt,nt
CCCOc1cccc(C2C(C(=O)c3cc4ccccc4o3)=C(O)C(=O)N2c2cc(C)on2)c1 (stereo not given),24*,-9,1,366,i,34*,36*
CC(=O)c1cc(Cl)ccc1OCC(=O)NC1CCCC1,nt,-32,2,nt,i,nt,nt
S=c1nc(Cc2ccccc2)[nH]c2ccccc12,23*,-7,3,292,+,-4,8
C=CCn1c(COc2cccc(C)c2)nnc1SCn1nnc2ccccc2c1=O,2,-25,5,101,i,nt,nt
CC[C@@]1(C(=O)OC)N[C@H](CN(C)C(=O)c2ccc(F)cc2)[C@@H]2C(=O)N(Cc3ccccc3)C(=O)[C@@H]21,nt,23,2,345,i,nt,nt
Cc1cc(C=C2C(=O)c3ccccc3C2=O)c(C)n1-c1ccccc1,2,-8,-18,658,i,nt,nt
COCCNC(=O)c1cc(-c2ccccn2)nc2ccc(S(=O)(=O)N3CCC(C)CC3)cc12,20*,10,0,371,i,-9,7
NC(=O)c1cc[n+](CC2=C(C(=O)O)N3C(=O)[C@@H](NC(=O)C(c4ccccc4)S(=O)(=O)[O-])[C@H]3SC2)cc1 (stereo not given in full),23*,-24,1,290,i,5,2
O=C(C1=C(O)C(=O)N(CCN2CCOCC2)C1c1cccnc1)c1cc2ccccc2o1 (stereo not given),32*,-2,1,343,i,5,4
O=C1S/C(=C\c2ccc(N3CCOCC3)o2)C(=O)N1Cc1ccc(F)cc1,1,8,-1,938,i,nt,nt
Cc1ccc(S(=O)(=O)N(C)C[C@H]2OCc3cnnn3CCCC(=O)N([C@H](C)CO)C[C@H]2C)cc1,nt,3,2,nt,i,nt,nt
CCC1(O)CC2CN(CCc3c([nH]c4ccccc34)C(C(=O)OC)(c3cc4c(cc3OC)N(C=O)C3C(O)(C(=O)OC)C(OC(C)=O)C5(CC)C=CCN6CCC43C65)C2)C1 (stereo not given),nt,-15,-3,nt,nt,nt,nt
Cc1ccc([C@H]2C[C@H](O)[C@@H](n3cc(-c4ccc(F)cc4)nn3)CN2C(=O)C2CCCCC2)cc1,nt,-7,-3,nt,i,nt,nt

# Source: PubChem BioAssay
